In ChEMBL document CHEMBL1142189 (Antimicrob Agents Chemother, 2007):
≈ marks a conversion by molar mass, not a printed value.

What was measured:
Format in all cases: functional, organism-based
Plasmodium falciparum [1] = assay: Inhibition of Plasmodium falciparum AZ10011003 isolate in HRP2 ELISA
Method in brief: (§1)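 Fresh pre-treatment clinical P. falciparum isolates, unfrozen, unwashed and not precultured, in duplicate at 1.5% hematocrit in RPMI 1640 with 0.5% Albumax and 25 mg/liter gentamicin. Plates carried predried twofold dilutions, single or in an 8x8 checkerboard. Incubation was 72 h at 37.5°C in 5% CO2/5% O2/90% N2, then two freeze-thaws. HRP2 sandwich ELISA read at 450 nm; IC50 from nonlinear regression.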

Plasmodium falciparum [2] = assay: Inhibition of Plasmodium falciparum AZ10011008 isolate in HRP2 ELISA; method in brief: as §1
Plasmodium falciparum [3] = assay: Inhibition of Plasmodium falciparum AZ10011017 isolate in HRP2 ELISA
Plasmodium falciparum [4] = assay: Inhibition of Plasmodium falciparum AZ10011022 isolate in HRP2 ELISA; method in brief: as §1
Plasmodium falciparum [5] = assay: Inhibition of Plasmodium falciparum in HRP2 ELISA
Method in brief: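 Fresh P. falciparum clinical isolates from untreated patients with confirmed monoinfection, unfrozen, unwashed, not precultured, no serum added; 1.5% hematocrit in complete RPMI 1640 with 0.5% Albumax and 25 mg/liter gentamicin, tested in duplicate. Twofold serial dilutions, seven concentrations plus drug-free control, on predried plates; 72 h at 37.5°C under 5% CO2/5% O2/90% N2. Plates freeze-thawed twice, HRP2 sandwich ELISA at 450 nm; IC50 by nonlinear regression.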

Compound	IC50 (Plasmodium falciparum [1])	IC50 (Plasmodium falciparum [2])	IC50 (Plasmodium falciparum [3])	IC50 (Plasmodium falciparum [4])	IC50 (Plasmodium falciparum [5])	IC90 (Plasmodium falciparum [5])	IC99 (Plasmodium falciparum [5])
C[C@H]1[C@@H](O)O[C@@H]2O[C@@]3(C)CC[C@H]4[C@H](C)CC[C@@H]1[C@@]24OO3 [ARTENIMOL]	0.00024 µg/mL (≈ 0.000844 µM)	0.00091 µg/mL (≈ 0.0032 µM)	0.00027 µg/mL (≈ 0.00095 µM)	0.00038 µg/mL (≈ 0.00134 µM)	0.00053 µg/mL (≈ 0.00186 µM)	0.00143 µg/mL (≈ 0.00503 µM)	0.00228 µg/mL
CC[C@H]1OC(=O)[C@H](C)[C@@H](O[C@H]2C[C@@](C)(OC)[C@@H](O)[C@H](C)O2)[C@H](C)[C@@H](O[C@@H]2O[C@H](C)C[C@H](N(C)C)[C@H]2O)[C@](C)(O)C[C@@H](C)CN(C)[C@H](C)[C@@H](O)[C@]1(C)O [AZITHROMYCIN]	2.44 µg/mL (≈ 3.26 µM)	5.34 µg/mL (≈ 7.13 µM)	1.98 µg/mL (≈ 2.64 µM)	2.19 µg/mL (≈ 2.92 µM)	2.57 µg/mL (≈ 3.43 µM)	13.3 µg/mL (≈ 17.8 µM)	23.9 µg/mL
CCN(CC)CCCC(C)Nc1ccnc2cc(Cl)ccc12 (centres undefined) [CHLOROQUINE]	–	–	–	–	–	0.13 µg/mL (≈ 0.405 µM)	0.172 µg/mL
OC(c1cc(C(F)(F)F)nc2c(C(F)(F)F)cccc12)C1CCCCN1 (centres undefined) [MEFLOQUINE]	–	–	–	–	–	0.031 µg/mL (≈ 0.0819 µM)	0.0467 µg/mL
C=C[C@H]1CN2CC[C@H]1C[C@H]2[C@H](O)c1ccnc2ccc(OC)cc12 [QUININE]	0.123 µg/mL (≈ 0.38 µM)	0.0828 µg/mL (≈ 0.255 µM)	–	0.116 µg/mL (≈ 0.359 µM)	0.0644 µg/mL (≈ 0.198 µM)	0.173 µg/mL (≈ 0.533 µM)	0.251 µg/mL
